Laboratory results published in ChEMBL document CHEMBL3769357, “Phosphoramidate protides of five flavones and their antiproliferative activity against HepG2 and L-O2 cell lines” (Eur J Med Chem, 2016).

Tests used:
[1] = system: HepG2; experiment: Antiproliferative activity against human HepG2 cells after 48 hrs by MTT assay; type: functional, cell-based; conditions: HepG2, 48 h
In short: (§1)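 After 48 h, MTT (5 mg/mL in PBS) added, 4 h at 37 °C, DMSO added, absorbance read at 570 nm. IC50 is the 50% growth-inhibition concentration, mean of three independent experiments.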

[2] = Cytotoxicity against human LO2 cells after 48 hrs by MTT assay; type: cell-based; conditions: L02, 48 h; in short: as §1
[3] = system: HepG2; experiment: Selectivity index, ratio of IC50 for human LO2 cells to human HepG2 cells
[4] = system: HepG2; experiment: Induction of cell cycle arrest in human HepG2 cells assessed as accumulation at G0/G1 phase at IC50 after 24 hrs by propidium iodide staining-based flow cytometry (reference value: 67.5%); type: functional
[5] = system: HepG2; experiment: Induction of cell cycle arrest in human HepG2 cells assessed as accumulation at S phase at IC50 after 24 hrs by propidium iodide staining-based flow cytometry (reference value: 16.1%); type: functional
[6] = system: HepG2; experiment: Induction of cell cycle arrest in human HepG2 cells assessed as accumulation at G2/M phase at IC50 after 24 hrs by propidium iodide staining-based flow cytometry (reference value: 16.4%); type: functional
[7] = system: HepG2; experiment: Induction of apoptosis in human HepG2 cells assessed as viable cells at IC50 after 4 hrs by annexin V-FITC/propidium iodide staining-based flow cytometry (reference value: 98.6%); type: functional
[8] = system: HepG2; experiment: Induction of apoptosis in human HepG2 cells assessed as viable cells at IC50 after 24 hrs by annexin V-FITC/propidium iodide staining-based flow cytometry (reference value: 90.5%); type: functional
[9] = system: HepG2; experiment: Induction of apoptosis in human HepG2 cells assessed as nectrotic cells at IC50 after 4 hrs by annexin V-FITC/propidium iodide staining-based flow cytometry (reference value: 0.46%); type: functional
[10] = system: HepG2; experiment: Induction of apoptosis in human HepG2 cells assessed as nectrotic cells at IC50 after 24 hrs by annexin V-FITC/propidium iodide staining-based flow cytometry (reference value: 6.70%); type: functional
[11] = system: HepG2; experiment: Induction of apoptosis in human HepG2 cells assessed as early apoptotic cells at IC50 after 4 hrs by annexin V-FITC/propidium iodide staining-based flow cytometry (reference value: 0.41%); type: functional
[12] = system: HepG2; experiment: Induction of apoptosis in human HepG2 cells assessed as late apoptotic cells at IC50 after 4 hrs by annexin V-FITC/propidium iodide staining-based flow cytometry (reference value: 0.53%); type: functional
[13] = system: HepG2; experiment: Induction of apoptosis in human HepG2 cells assessed as late apoptotic cells at IC50 after 24 hrs by annexin V-FITC/propidium iodide staining-based flow cytometry (reference value: 1.77%); type: functional
[14] = system: HepG2; experiment: Induction of apoptosis in human HepG2 cells assessed as early apoptotic cells at IC50 after 24 hrs by annexin V-FITC/propidium iodide staining-based flow cytometry (reference value: 0.41%)

Row | Structure (SMILES) | IC50 [1] [µM] | IC50 [2] [µM] | Ratio IC50 [3] | also measured
1 | COC(=O)[C@H](Cc1ccccc1)NP(=O)(Oc1ccccc1)Oc1cc(O)c2c(=O)cc(-c3ccccc3)oc2c1 (stereo not given in full) | > 100 | > 100 |  | 
2 | COC(=O)CNP(=O)(Oc1ccccc1)Oc1cc(O)c2c(=O)cc(-c3ccccc3)oc2c1 (stereo not given) | 42.6 | 96.5 | 2.265 | 
3 | COC(=O)CNP(=O)(Oc1ccccc1)Oc1ccc2c(=O)c(-c3ccc(OC(C)=O)cc3)coc2c1 (stereo not given) | > 100 | > 100 |  | 
4 | COC(=O)[C@H](C)NP(=O)(Oc1ccccc1)Oc1ccc2c(=O)c(-c3ccc(OC(C)=O)cc3)coc2c1 (stereo not given in full) | 5.5 | 24.3 | 4.418 | Activity [4]: 0.7%; Activity [5]: 1.2%; Activity [6]: 98.1%; Activity [7]: 97.12%; Activity [8]: 51.19%; Activity [9]: 0.76%; Activity [10]: 2.08%; Activity [11]: 0.69%; Activity [12]: 1.43%; Activity [13]: 2.56%; Activity [14]: 44.16%
5 | COC(=O)CNP(=O)(Oc1ccccc1)Oc1cc(OC(C)=O)c2c(=O)c(-c3ccc(OC(C)=O)cc3)coc2c1 (stereo not given) | 39.7 | 55.2 | 1.39 | 
6 | COC(=O)CNP(=O)(Oc1ccccc1)Oc1ccc2c(=O)c(-c3ccc(O)cc3)coc2c1 (stereo not given) | 48.8 | > 100 | 2.049 | 
7 | COC(=O)[C@H](CC(C)C)NP(=O)(Oc1ccccc1)Oc1cc(O)c2c(=O)cc(-c3ccc(O)c(O)c3)oc2c1 (stereo not given in full) | 22.4 | 34 | 1.581 | 
8 | COC(=O)[C@H](Cc1ccccc1)NP(=O)(Oc1ccccc1)Oc1ccc2c(=O)c(-c3ccc(O)cc3)coc2c1 (stereo not given in full) | 52.1 | 39.3 | 0.754 | 
9 | COC(=O)[C@@H](NP(=O)(Oc1ccccc1)Oc1cc(O)c2c(=O)cc(-c3ccc(O)c(O)c3)oc2c1)C(C)C (stereo not given in full) | 16.6 | 8.2 | 0.494 | 
10 | COC(=O)[C@H](CC(C)C)NP(=O)(Oc1ccccc1)Oc1ccc2c(=O)c(-c3ccc(O)cc3)coc2c1 (stereo not given in full) | 66 | 47.7 | 0.723 | 
11 | COC(=O)[C@@H](NP(=O)(Oc1ccccc1)Oc1cc(OC(C)=O)c2c(=O)cc(-c3ccc(OC(C)=O)cc3)oc2c1)C(C)C (stereo not given in full) | 18.4 | 29.4 | 1.59 | 
12 | COC(=O)[C@H](Cc1ccccc1)NP(=O)(Oc1ccccc1)Oc1cc(O)c2c(=O)c(-c3ccc(O)cc3)coc2c1 (stereo not given in full) | > 100 | > 100 |  | 
13 | COC(=O)[C@H](Cc1ccccc1)NP(=O)(Oc1ccccc1)Oc1cc(O)c2c(=O)cc(-c3ccc(O)c(O)c3)oc2c1 (stereo not given in full) | 15.7 | 39.1 | 2.49 | 
14 | COC(=O)[C@H](Cc1ccccc1)NP(=O)(Oc1ccccc1)Oc1cc(OC(C)=O)c2c(=O)cc(-c3ccc(OC(C)=O)c(OC(C)=O)c3)oc2c1 (stereo not given in full) | 27.1 | 30.3 | 1.118 | 
15 | COC(=O)[C@H](CC(C)C)NP(=O)(Oc1ccccc1)Oc1cc(OC(C)=O)c2c(=O)cc(-c3ccc(OC(C)=O)cc3)oc2c1 (stereo not given in full) | 22.1 | 59.8 | 2.706 | 
16 | COC(=O)[C@H](C)NP(=O)(Oc1ccccc1)Oc1cc(OC(C)=O)c2c(=O)cc(-c3ccc(OC(C)=O)c(OC(C)=O)c3)oc2c1 (stereo not given in full) | 27.3 | 51.2 | 1.875 | 
17 | COC(=O)CNP(=O)(Oc1ccccc1)Oc1cc(OC(C)=O)c2c(=O)cc(-c3ccc(OC(C)=O)cc3)oc2c1 (stereo not given) | 47.8 | > 100 | >2.092 | 
18 | COC(=O)[C@H](Cc1ccccc1)NP(=O)(Oc1ccccc1)Oc1cc(OC(C)=O)c2c(=O)cc(-c3ccc(OC(C)=O)cc3)oc2c1 (stereo not given in full) | 38.5 | 45.9 | 1.192 | 
19 | COC(=O)[C@H](Cc1ccccc1)NP(=O)(Oc1ccccc1)Oc1cc(O)c2c(=O)cc(-c3ccc(O)cc3)oc2c1 (stereo not given in full) | 36.6 | > 100 | >2.732 | 
20 | COC(=O)[C@H](CC(C)C)NP(=O)(Oc1ccccc1)Oc1cc(OC(C)=O)c2c(=O)c(-c3ccc(OC(C)=O)cc3)coc2c1 (stereo not given in full) | 54 | 60.1 | 1.113 | 
21 | COC(=O)[C@@H](NP(=O)(Oc1ccccc1)Oc1cc(O)c2c(=O)cc(-c3ccccc3)oc2c1)C(C)C (stereo not given in full) | 21.1 | > 100 | >5 | 

Row | Structure (SMILES) | IC50 [1] [µM] | IC50 [2] [µM] | Ratio IC50 [3] | also measured
22 | COC(=O)[C@H](C)NP(=O)(Oc1ccccc1)Oc1cc(O)c2c(=O)cc(-c3ccccc3)oc2c1 (stereo not given in full) | 35.3 | 62.3 | 1.765 | 
23 | COC(=O)[C@H](C)NP(=O)(Oc1ccccc1)Oc1ccc2c(=O)c(-c3ccc(O)cc3)coc2c1 (stereo not given in full) | 28.8 | 20.5 | 0.712 | 
24 | COC(=O)CNP(=O)(Oc1ccccc1)Oc1cc(O)c2c(=O)cc(-c3ccc(O)c(O)c3)oc2c1 (stereo not given) | 47.7 | 47.7 | 1 | 
25 | COC(=O)[C@H](CC(C)C)NP(=O)(Oc1ccccc1)Oc1cc(O)c2c(=O)cc(-c3ccc(O)cc3)oc2c1 (stereo not given in full) | 37.2 | 52.8 | 1.419 | 
26 | COC(=O)[C@H](CC(C)C)NP(=O)(Oc1ccccc1)Oc1cc(O)c2c(=O)cc(-c3ccccc3)oc2c1 (stereo not given in full) | > 100 | > 100 |  | 
27 | COC(=O)[C@H](CC(C)C)NP(=O)(Oc1ccccc1)Oc1cc(OC(C)=O)c2c(=O)cc(-c3ccc(OC(C)=O)c(OC(C)=O)c3)oc2c1 (stereo not given in full) | 21 | 38.2 | 1.819 | 
28 | COC(=O)[C@H](CC(C)C)NP(=O)(Oc1ccccc1)Oc1cc(O)c2c(=O)c(-c3ccc(O)cc3)coc2c1 (stereo not given in full) | 72.3 | 48.2 | 0.667 | 
29 | COC(=O)CNP(=O)(Oc1ccccc1)Oc1cc(O)c2c(=O)cc(-c3ccc(O)cc3)oc2c1 (stereo not given) | 59.7 | 71.5 | 1.198 | 
30 | COC(=O)[C@H](C)NP(=O)(Oc1ccccc1)Oc1cc(OC(C)=O)c2c(=O)c(-c3ccc(OC(C)=O)cc3)coc2c1 (stereo not given in full) | 6.6 | 11.9 | 1.803 | Activity [4]: 1.6%; Activity [5]: 1.8%; Activity [6]: 96.6%; Activity [7]: 97.07%; Activity [8]: 74.34%; Activity [9]: 0.97%; Activity [10]: 18.62%; Activity [11]: 0.74%; Activity [12]: 1.22%; Activity [13]: 3.06%; Activity [14]: 3.99%
31 | COC(=O)CNP(=O)(Oc1ccccc1)Oc1cc(O)c2c(=O)c(-c3ccc(O)cc3)coc2c1 (stereo not given) | > 100 | 44.5 | <0.445 | 
32 | COC(=O)CNP(=O)(Oc1ccccc1)Oc1cc(OC(C)=O)c2c(=O)cc(-c3ccc(OC(C)=O)c(OC(C)=O)c3)oc2c1 (stereo not given) | 26.4 | 57.1 | 2.163 | 
33 | COC(=O)[C@H](CC(C)C)NP(=O)(Oc1ccccc1)Oc1ccc2c(=O)c(-c3ccc(OC(C)=O)cc3)coc2c1 (stereo not given in full) | 60 | 44.8 | 0.747 | 
34 | COC(=O)[C@@H](NP(=O)(Oc1ccccc1)Oc1cc(O)c2c(=O)cc(-c3ccc(O)cc3)oc2c1)C(C)C (stereo not given in full) | 27.3 | 26 | 0.952 | 
35 | COC(=O)[C@H](C)NP(=O)(Oc1ccccc1)Oc1cc(O)c2c(=O)cc(-c3ccc(O)cc3)oc2c1 (stereo not given in full) | 34.7 | 35.3 | 1.017 | 
36 | COC(=O)[C@H](Cc1ccccc1)NP(=O)(Oc1ccccc1)Oc1cc(OC(C)=O)c2c(=O)c(-c3ccc(OC(C)=O)cc3)coc2c1 (stereo not given in full) | 63.2 | > 100 | 1.582 | 
37 | COC(=O)[C@H](Cc1ccccc1)NP(=O)(Oc1ccccc1)Oc1ccc2c(=O)c(-c3ccc(OC(C)=O)cc3)coc2c1 (stereo not given in full) | 60.2 | > 100 | >1.66 | 
38 | COC(=O)[C@H](C)NP(=O)(Oc1ccccc1)Oc1cc(O)c2c(=O)c(-c3ccc(O)cc3)coc2c1 (stereo not given in full) | 57.2 | 15.7 | 0.274 | 
39 | O=c1cc(-c2ccccc2)oc2cc(O)cc(O)c12 [CHRYSIN] | > 100 | > 100 |  | 
40 | C#Cc1cccc(Nc2ncnc3cc(OCCOC)c(OCCOC)cc23)c1 [ERLOTINIB] | 5.8 | 18.5 | 3.19 | 
41 | O=c1cc(-c2ccc(O)c(O)c2)oc2cc(O)cc(O)c12 [LUTEOLIN] | 34.7 | > 100 | >2.882 | 
